Experimental data: ChEMBL document CHEMBL1128703, “Chromophore-modified antitumor anthracenediones: synthesis, DNA binding, and cytotoxic activity of 1,4-bis[(aminoalkyl)amino]benzo[g]-phthalazine-5,10-diones” (J Med Chem, 1995)
Values belong to the compound of their own block, whether it stands above or below them.

Columns and labels:
A-375 = assay: Inhibitory activity against human tumor cell line […] melanoma.; format: functional, cell-based
Summary of the method: (§1)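 Fibrosarcoma HT-1080, colon HT-29, breast MCF-7 and melanoma A-375 adapted to complete RPMI 1640; seeded 2.5 × 10^4 cells/mL, preincubated 24 h, exposed to drug 144 h. MTT assay, formazan dissolved in DMSO, absorbance per well read; IC50 (M) taken as concentration giving 50% growth inhibition.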

HT-29 [1] = assay: Inhibitory activity against human tumor cell line HT-29.; format: functional, cell-based; summary of the method: as §1
MCF7 = assay: Inhibitory activity against human tumor cell line MCF-7 breast adenocarcinoma.; format: functional, cell-based; summary of the method: as §1
LoVo [2] = assay: (§2) Inhibitory activity against human colon adenocarcinoma cell line LoVo/Dx.; format: functional, cell-based
Summary of the method: (§3)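 LoVo and doxorubicin-resistant LoVo/Dx grown in Ham's F12 with 10% FCS, glutamine, BME vitamins, HEPES, pen/strep; 37 °C, CO2, mycoplasma-checked by DAPI. Seeded 2.5 × 10^4 cells/mL, preincubated 24 h, then drug exposure 144 h. MTT read-out at 570 nm; IC50 (μg/mL) as concentration inhibiting growth by 50%, at least three runs averaged.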

LoVo [3] = assay: Inhibitory activity against human colon adenocarcinoma cell line LoVo.; format: functional, cell-based; summary of the method: as §3
[4] = (§4) Resistance index as the ratio of IC50 value against LoVo/Dx to that of LoVo cell lines.; format: functional
Summary of the method: (§5)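 LoVo and LoVo/Dx, each seeded 2.5 × 10^4 cells/mL, preincubated 24 h, exposed to drug 144 h; MTT formazan read at 570 nm. Resistance index = IC50 in LoVo/Dx divided by IC50 in LoVo.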

HT-1080 [5] = assay: Inhibitory activity against human tumor cell line HT1080.; format: functional, cell-based; summary of the method: as §1
Nucleic Acid [6] = assay: Ki value was measured for the binding of compound to DNA in ETN.; format: nucleic-acid assay, Bos taurus
Summary of the method: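 UV-vis titration: DNA added to ligand at fixed concentration in 10 mM Tris, 2 mM EDTA, NaCl to ionic strength 0.15 M, pH 7.0, 25 °C. Bound/free ligand from absorbance at wavelength of largest change (isosbestic points present); intrinsic constant and site size fitted by least squares to the neighbour-exclusion equation.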

Nucleic Acid [7] = assay: dichroism data for visible band in the compound to DNA in ETN.; format: nucleic-acid assay; conditions: Bos taurus
Summary of the method: (§6)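 Dichroism in Tris-EDTA-NaCl buffer, ionic strength 0.1, pH 7.0, 25 °C. CD given as Δε from ellipticity, path length and molar concentration. Linear dichroism with DNA oriented in rotating quartz cell at 600-800 rpm, four accumulations; ligand orientation angle derived from ligand/DNA reduced LD ratio, taking bases at 90°.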

LoVo [8] = assay: as §4; format: functional, Homo sapiens; summary of the method: as §5
HT-29 [9] = assay: as §2; format: functional, cell-based; conditions: in the assay text read “HT-29” for “LoVo/Dx”
HT-1080 [10] = assay: inhibit the cellular growth by 50% was determined against human tumor cell line HT1080.; format: functional, cell-based; summary of the method: as §1
Nucleic Acid [11] = assay: dichroism data for visible band in the compound to calf thymus DNA in ETN.; format: nucleic-acid assay; conditions: Bos taurus; summary of the method: as §6
HT-29 [12] = assay: Inhibitory activity against human tumor cell line HT-29; format: functional, cell-based; summary of the method: as §1
HT-1080 [13] = assay: Inhibitory activity against human tumor cell line HT1080; format: functional, cell-based; summary of the method: as §1

SMILES: OCCCNc1nnc(NCCCO)c2cc3ccccc3cc12
IC50 (LoVo [2]): 36000 nM
IC50 (LoVo [3]): > 9600 nM
RI [4]: >3.7

SMILES: OCCNCCNc1nnc(NCCNCCO)c2cc3ccccc3cc12
IC50 (LoVo [2]): > 260000 nM
IC50 (LoVo [3]): > 8100 nM

SMILES: O=C1c2ccccc2C(=O)c2c(NCCNCCO)ccc(NCCNCCO)c21 [AMETANTRONE]
Ki (Nucleic Acid [6]): 340000 M⁻¹
LD (Nucleic Acid [7]): -0.13
IC50 (LoVo [2]): 92000 nM
RI (LoVo [8]): 158.6
IC50 (LoVo [3]): 580 nM

SMILES: CN(C)CCNc1nnc(N)c2c1C(=O)c1ccccc1C2=O
IC50 (HT-29 [9]): 6.5 nM
IC50 (HT-1080 [10]): 34 nM

SMILES: Cl.Nc1nnc(NCCNCCO)c2c1C(=O)c1ccccc1C2=O
IC50 (A-375): 0.47 nM
Ki (Nucleic Acid [6]): 45000 M⁻¹
LD (Nucleic Acid [11]): -0.13
IC50 (HT-29 [12]): 5.2 nM
IC50 (HT-1080 [13]): 8.3 nM
IC50 (MCF7): 47 nM

SMILES: O=C1c2c(O)ccc(O)c2C(=O)c2c(NCCNCCO)ccc(NCCNCCO)c21 [MITOXANTRONE]
IC50 (A-375): 26 nM
IC50 (HT-29 [1]): 17 nM
IC50 (MCF7): 20 nM
IC50 (LoVo [2]): 530 nM
IC50 (LoVo [3]): 9.7 nM
RI [4]: 54.6
IC50 (HT-1080 [5]): 66 nM

SMILES: Cl.O=C1c2ccccc2C(=O)c2c(NCCNCCO)nnc(NCCNCCO)c21
Ki (Nucleic Acid [6]): 47000 M⁻¹
LD (Nucleic Acid [7]): -0.13
IC50 (HT-29 [1]): 410 nM
IC50 (MCF7): 720 nM
IC50 (LoVo [2]): 39000 nM
RI (LoVo [8]): 14.4
IC50 (LoVo [3]): 2700 nM
IC50 (HT-1080 [5]): 1300 nM

More lines, main results first:

IC50 (A-375): 33 nM
IC50 (HT-29 [1]): 9.4 nM
IC50 (MCF7): 0.95 nM
IC50 (LoVo [2]): 440 nM
IC50 (LoVo [3]): 73 nM
IC50 (HT-1080 [5]): 46 nM
SMILES: CN(C)CCNc1nnc(NCCN(C)C)c2c1C(=O)c1ccccc1C2=O.Cl
RI [4]: 6

IC50 (LoVo [2]): 6000 nM
IC50 (LoVo [3]): 43 nM
SMILES: COc1cccc2c1C(=O)c1c(O)c3c(c(O)c1C2=O)C[C@@](O)(C(=O)CO)C[C@@H]3O[C@H]1C[C@H](N)[C@H](O)[C@H](C)O1 [DOXORUBICIN]
RI [4]: 139.5

IC50 (LoVo [2]): 1200 nM
IC50 (LoVo [3]): 260 nM
SMILES: O=C1c2ccccc2C(=O)c2c(NCCN3CCCCC3)nnc(NCCN3CCCCC3)c21
RI [4]: 4.6

IC50 (LoVo [2]): 1000 nM
IC50 (LoVo [3]): 49 nM
SMILES: CN(C)CCCNc1nnc(NCCCN(C)C)c2c1C(=O)c1ccccc1C2=O
RI [4]: 20.4

IC50 (LoVo [2]): 1700 nM
IC50 (LoVo [3]): 180 nM
SMILES: CCN(CC)CCNc1nnc(NCCN(CC)CC)c2c1C(=O)c1ccccc1C2=O
RI [4]: 9.4

IC50 (LoVo [2]): < 2000 nM
IC50 (LoVo [3]): 76 nM
SMILES: Cl.O=C1c2ccccc2C(=O)c2c(NCCCO)nnc(NCCCO)c21
RI [4]: <26

IC50 (LoVo [2]): 1300 nM
IC50 (LoVo [3]): 1400 nM
SMILES: O=C1c2ccccc2C(=O)c2c(NCc3ccccc3)nnc(NCc3ccccc3)c21
RI [4]: 0.9
